Laboratory results reported in ChEMBL document CHEMBL3259569 (J Med Chem, 2014).
Activity calls are given as the source filed them. The calls are words filed in the database; no cut-off is given here.

Experiments:
[1] = system: HCT-116; assay: Induction of apoptosis in p53 knock down human HCT116 cells assessed as caspase-3 activation at 1 uM after 24 hrs by immunoblotting analysis; format: functional, cell-based
[2] = target: Histone deacetylase 9 (Homo sapiens, UniProt Q9UKV0); assay: Inhibition of HDAC9 (unknown origin) by fluorescence assay
Histone deacetylase 9, sequence (Q9UKV0 whole entry): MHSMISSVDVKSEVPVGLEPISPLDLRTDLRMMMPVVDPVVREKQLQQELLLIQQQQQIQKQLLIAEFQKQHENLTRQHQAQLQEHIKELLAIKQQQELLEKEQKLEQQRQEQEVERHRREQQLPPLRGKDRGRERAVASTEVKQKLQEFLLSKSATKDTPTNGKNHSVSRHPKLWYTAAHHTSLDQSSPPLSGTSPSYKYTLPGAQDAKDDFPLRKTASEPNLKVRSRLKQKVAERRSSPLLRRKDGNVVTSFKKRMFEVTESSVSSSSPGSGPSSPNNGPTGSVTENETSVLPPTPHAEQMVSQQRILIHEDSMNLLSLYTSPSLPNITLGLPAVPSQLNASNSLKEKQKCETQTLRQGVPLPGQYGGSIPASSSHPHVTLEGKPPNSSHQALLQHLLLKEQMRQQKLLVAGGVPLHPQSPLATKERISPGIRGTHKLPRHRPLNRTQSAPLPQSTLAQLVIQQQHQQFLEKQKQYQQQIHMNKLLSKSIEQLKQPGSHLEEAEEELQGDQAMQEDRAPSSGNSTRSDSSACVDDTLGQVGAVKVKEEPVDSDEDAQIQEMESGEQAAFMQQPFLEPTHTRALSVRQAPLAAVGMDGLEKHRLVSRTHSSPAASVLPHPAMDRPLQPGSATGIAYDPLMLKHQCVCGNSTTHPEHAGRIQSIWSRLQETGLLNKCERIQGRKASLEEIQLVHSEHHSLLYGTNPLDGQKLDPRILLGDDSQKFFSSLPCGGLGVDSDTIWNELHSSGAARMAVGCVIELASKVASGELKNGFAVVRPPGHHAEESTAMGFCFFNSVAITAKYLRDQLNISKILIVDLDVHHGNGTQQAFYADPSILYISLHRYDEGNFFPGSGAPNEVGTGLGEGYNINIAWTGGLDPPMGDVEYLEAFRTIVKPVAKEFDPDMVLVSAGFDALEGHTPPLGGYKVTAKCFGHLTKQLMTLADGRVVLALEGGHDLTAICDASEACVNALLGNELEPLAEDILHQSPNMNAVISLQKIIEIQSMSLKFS
Procedure, shortened: (§1)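 Run by a contract testing lab. Compounds were dissolved in DMSO and tested in 10-dose IC50 mode, using 3-fold serial dilution starting at 10 μM. IC50 was taken from the dose series.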

[3] = system: HCT-116; assay: Induction of apoptosis in human HCT116 cells assessed as caspase-3 activation at 3 uM after 24 hrs by Western blotting analysis in presence of Z-VAD-FMK; format: functional, cell-based
Procedure, shortened: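 HCT116 cells treated 24 h with 3 μM compound with or without 20 μM z-VAD-fmk pan-caspase inhibitor; caspase 3 and PARP assessed by Western blot.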

[4] = system: HCT-116; assay: Cytotoxicity against human HCT116 cells by MTT assay; format: functional, cell-based
[5] = Clearance in ICR mouse at 2 mg/kg, iv by LC-MS/MS analysis; format: ADME, organism-based; parameters: dose 2 mg/kg, route intravenous; settings: in vivo
[6] = system: HCT-116; assay: Anticancer activity against human HCT116 cells assessed as disruption of 3-dimensional spheroid structure after 72 hrs by phase-contrast light microscopic analysis; format: functional, cell-based
Procedure, shortened: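 HCT116 cells (4 × 10^3/well) grown 5 days in semisolid GFR-Matrigel/10% FBS-DMEM (1:1) to form 3D spheres, then exposed to compound for 72 h; sphere structure examined by phase-contrast light microscopy.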

[7] = target: Histone deacetylase (Homo sapiens) (UniProt Q13547+O15379+Q9UBN7+Q92769+Q9UQL6+Q8WUI4+Q9BY41+Q96DB2+P56524+Q9UKV0+Q969S8); settings: HCT-116, 1 uM
[8] = target: T1, Histone deacetylase 8 (Homo sapiens, UniProt Q9BY41); assay: Inhibition of HDAC8 (unknown origin) by fluorescence assay; procedure, shortened: as §1
T1 sequence (Q9BY41 whole entry): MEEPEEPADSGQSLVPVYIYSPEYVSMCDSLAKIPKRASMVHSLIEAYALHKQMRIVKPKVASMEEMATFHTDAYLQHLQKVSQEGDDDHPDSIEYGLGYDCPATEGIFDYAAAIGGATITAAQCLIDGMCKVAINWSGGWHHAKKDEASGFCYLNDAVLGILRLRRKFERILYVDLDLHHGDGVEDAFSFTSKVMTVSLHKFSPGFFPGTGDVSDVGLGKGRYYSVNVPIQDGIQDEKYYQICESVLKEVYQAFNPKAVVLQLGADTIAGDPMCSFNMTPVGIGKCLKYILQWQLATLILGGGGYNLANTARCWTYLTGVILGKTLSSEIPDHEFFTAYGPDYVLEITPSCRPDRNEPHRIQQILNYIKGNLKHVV

[9] = Cmax in ICR mouse at 10 mg/kg, po by LC-MS/MS analysis; format: ADME, organism-based; parameters: dose 10 mg/kg, route oral; settings: in vivo
[10] = system: KB; assay: Cytotoxicity against human KB cells by MTT assay; format: functional, cell-based

IC50 [2]: 5.34 µM
clearance [5]: 127 mL/min/kg
inhibition [7]: inactive
IC50 [8]: 1.39 µM
Cmax [9]: 409 ng/mL
Structure (SMILES): O=C(/C=C/c1cccc(S(=O)(=O)n2ccc3cccnc32)c1)NO
Activity [1]: inactive
Activity [3]: inactive
IC50 [4]: 0.39 µM
Activity [6]: Dose-dependent effect
IC50 [10]: 0.76 µM
